How the values were obtained:
[1] = biological target: T1, endometase (matrilysin 2, MMP-26) (Homo sapiens, UniProt Q9NRE1); test: active-site titration, fluorogenic peptide hydrolysis, Morrison fit; format: biochemical; details: 50 mM HEPES pH 7.5, 0.2 M NaCl, 10 mM CaCl2, 0.01 % Brij-35, 25 °C, 20 min preincubation
T1 sequence (Q9NRE1 90-261): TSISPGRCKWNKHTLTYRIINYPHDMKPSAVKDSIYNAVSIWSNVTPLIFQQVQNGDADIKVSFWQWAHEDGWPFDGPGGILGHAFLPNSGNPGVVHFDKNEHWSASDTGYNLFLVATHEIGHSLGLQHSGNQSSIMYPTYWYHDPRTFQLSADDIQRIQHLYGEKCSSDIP

[2] = biological target: T1, endometase (matrilysin 2, MMP-26); test: fluorogenic peptide hydrolysis; format: biochemical
Procedure, shortened: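 MMP-26 was refolded from urea-solubilized insoluble protein by dialysis and was partially auto-activated. Active enzyme concentration was set by GM6001 titration. Final conditions were 1 nM active enzyme, 1 μM Mca-PLGLDpa-AR-NH₂, and test compound at 0.001–9 mM in 50 mM HEPES pH 7.5, 0.2 M NaCl, 10 mM CaCl₂ at 25 °C. Fluorescence was read at ex 328/em 393 nm, with maximum signal set as 100% activity.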

Row | IC50 [2] [µM] | SMILES | active-site titration, fluorogenic peptide hydrolysis, Morrison fit [1]
1 | – | CNC(=O)[C@H](Cc1c[nH]c2ccccc12)NC(=O)[C@@H](CC(=O)NO)CC(C)C [GM6001] | Titration of active MMP-26 with GM6001, a potent and broad-spectrum MMP inhibitor
2 | 110 | CCCCCCCCCCCCOS(=O)(=O)O [SDS] | –
3 | 79 | CCCCCCCCCCCCCC[N+](C)(C)C [TTAB] | –
